{"data": "Published values of several laboratories", "effect on": "enzyme activity", "action": "inhibitor", "INSR": "Insulin receptor (INSR, Homo sapiens, UniProt P06213)", "INSR phosphorylated": "Insulin receptor, phosphorylated (INSR, Homo sapiens, UniProt P06213)", "note": "Lines come from different studies, so protocols differ."}
{"SMILES": "COc1cc(Nc2cnc(C#N)c(O[C@H](C)CN(C)C)n2)ncc1-c1cnn(C)c1", "target": "INSR", "assay": "radiometric", "setting": "1 µM", "remaining activity [%]": 98}
{"SMILES": "Cc1[nH]c(/C=C2\\C(=O)Nc3ccc(F)cc32)c(C)c1C(=O)N[C@H]1CCN(C(=O)N(C)C)C1", "target": "INSR", "setting": "1 µM", "remaining activity [%]": 87}
{"SMILES": "Nc1nc(Nc2ccccc2)sc1C(=O)c1c(F)cccc1F", "target": "INSR", "setting": "10 µM", "remaining activity [%]": 88}
{"SMILES": "CC(C)(C)c1nc2c(s1)c1nc(N)ncc1c1ccc(NS(=O)(=O)c3c(F)cccc3F)c(F)c12", "target": "INSR", "assay": "radiometric", "setting": "1 µM", "remaining activity [%]": 112}
{"SMILES": "Nc1nc(NC2CCCCC2)sc1C(=O)c1ccccc1", "target": "INSR", "setting": "10 µM", "remaining activity [%]": 75}
{"SMILES": "Cc1cnc(NC2CCOCC2)nc1-n1cnc(C(=O)NC(CN)c2cc(F)cc(Cl)c2)c1 (stereo not drawn)", "target": "INSR phosphorylated", "assay": "radiometric", "setting": "1 µM", "remaining activity [%]": 104}
{"SMILES": "CCCOc1ccc(OC)c(F)c1C(=O)c1ccc(C(=O)N[C@@H]2CNC[C@H]2NC(=O)c2ccc3[nH]ncc3c2)cc1", "target": "INSR", "setting": "10 µM", "remaining activity [%]": 101}
{"SMILES": "CCN(CC)c1ccc(C2=NNC(=O)CC2C)cc1[N+](=O)[O-] (stereo not drawn)", "target": "INSR", "setting": "10 µM", "remaining activity [%]": 94}
{"SMILES": "FC(F)c1nc2ccccc2n1-c1nc(N2CCOCC2)nc(N2CCOCC2)n1", "target": "INSR", "setting": "10 µM", "remaining activity [%]": 104}
{"SMILES": "Cc1ccc(NC(=O)c2ccc(C)c(C(F)(F)F)c2)cc1C#Cc1nn(C2CCC(O)CC2)c2ncnc(N)c12 (stereo not drawn)", "target": "INSR phosphorylated", "setting": "10 µM", "remaining activity [%]": 89}
{"SMILES": "COc1cc(Cl)c(C(=O)N[C@@H](CN[C@H]2CC[C@@H](N)CC2)Cc2ccc(C#N)cc2)cc1-c1ccc(CN[C@H](C)c2ccc(C)cc2)o1", "target": "INSR", "setting": "1 µM", "remaining activity [%]": 97}
{"SMILES": "O=C(Nc1cnn(-c2csc(C(=O)NC3COC3)c2)c1)Nc1ccccc1Cl", "target": "INSR", "setting": "5 µM", "remaining activity [%]": 98.4}
